Consider 11 compounds from ChEMBL document CHEMBL2069299, “Biologically active ester derivatives as potent inhibitors of the soluble epoxide hydrolase” (Bioorg Med Chem Lett, 2012).

≈ marks a conversion by molar mass, not a printed value.

The nature of data set [1]: Solubility in water using 0.1 M pH 7.4 phosphate buffer by LC-MS/MS method. The format is physicochemical. The method, boiled down: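 Excess solid suspended in 0.1 M sodium phosphate buffer, pH 7.4; equilibrated by 1 h sonication then 24 h shaking; centrifuged. Supernatant analysed by LC-MS/MS, with amount calculated from a regression curve built for each compound from five standard solutions.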

Data set [2] in a line: Stability in human liver microsomes aunder NADPH generating system at 37 degC for 60 mins by LC-MS/MS method. It is filed as ADME, Microsome. The following applies: read-out: Stability. In a few lines:
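Test compound incubated with 0.125 mg human liver microsomal protein plus NADPH-generating system, shaken 37°C for 60 min. Remaining parent quantified by LC-MS/MS and expressed as percent; acid metabolites also monitored. Mean of triplicate independent analyses.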

For data set [3], the target named is T1, Bifunctional epoxide hydrolase 2 (Homo sapiens, UniProt P34913).
T1 sequence (P34913 whole entry): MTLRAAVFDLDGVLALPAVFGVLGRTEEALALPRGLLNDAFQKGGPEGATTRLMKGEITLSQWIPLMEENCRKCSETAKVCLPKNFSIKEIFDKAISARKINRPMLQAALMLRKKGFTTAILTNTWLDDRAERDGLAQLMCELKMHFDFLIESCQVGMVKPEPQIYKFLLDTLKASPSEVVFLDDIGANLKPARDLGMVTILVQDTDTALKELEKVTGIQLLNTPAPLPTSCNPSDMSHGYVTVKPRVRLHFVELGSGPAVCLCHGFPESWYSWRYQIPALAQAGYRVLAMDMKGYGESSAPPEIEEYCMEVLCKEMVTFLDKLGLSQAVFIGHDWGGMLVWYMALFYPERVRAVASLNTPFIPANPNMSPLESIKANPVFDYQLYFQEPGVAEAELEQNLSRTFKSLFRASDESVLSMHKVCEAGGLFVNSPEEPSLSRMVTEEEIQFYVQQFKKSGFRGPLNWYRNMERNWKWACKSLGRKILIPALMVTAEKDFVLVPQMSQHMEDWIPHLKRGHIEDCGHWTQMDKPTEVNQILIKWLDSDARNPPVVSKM
As to the kind of experiment: Inhibition of human soluble epoxide hydrolase pre-incubated for 5 mins at 30 degC before CMNPC fluorescent substrate addition by fluorimetric assay. In a few lines:
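Recombinant-free detail not given; human sEH at 0.96 nM preincubated with inhibitor 5 min at 30°C in 25 mM Bis-Tris/HCl, pH 7.0, then fluorescent substrate added at 5 μM. Fluorescence read-out; IC50 reported as mean of three separate measurements, assay standard error stated as 10–20%.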

In data set [1], `CCOCCOCC(OC(=O)CCCNC(=O)NC12CC3CC(CC(C3)C1)C2)c1ccccc1` (stereo not given) yielded a solubility of 89 µg/mL (≈ 188 µM). Further, the remaining at 1 h in data set [2] stood at 14%. In data set [3], the half-maximal inhibitory concentration (IC50) came out at 4 nM.
`CCCCC(C)OC(=O)CCCNC(=O)NC12CC3CC(CC(C3)C1)C2` (stereo not given) came in with a half-maximal inhibitory concentration (IC50) in data set [3] of 4 nM.
Regarding `CCCCC(CC)OC(=O)CCCNC(=O)NC12CC3CC(CC(C3)C1)C2` (stereo not given), the solubility in data set [1] turned out to be 3 µg/mL (≈ 7.92 µM). For the same compound, the remaining at 1 h in data set [2] worked out at 4%. For the same compound, in data set [3], the midpoint of inhibition, the IC50, lay at 4 nM.
With `CCCCC(C#N)OC(=O)CCCNC(=O)NC12CC3CC(CC(C3)C1)C2` (stereo not given), the midpoint of inhibition in data set [3], the IC50, lay at 12 nM. This lies in the double-digit nanomolar range.
In turn, `CCOCCOCCOC(=O)CCCNC(=O)NC12CC3CC(CC(C3)C1)C2` had a solubility in data set [1] of 878 µg/mL (≈ 2210 µM). Besides, the remaining at 1 h in data set [2] is 10%. The same compound had an IC50 in data set [3] of 67 nM.
For `O=C(NC1CCCC(C(=O)O)C1)NC12CC3CC(CC(C3)C1)C2` (stereo not given), the remaining at 1 h in data set [2] worked out at 95%. Moreover, half-maximal inhibition in data set [3] (IC50) required 1160 nM.
The compound `CCCCCOC(=O)C1CCCC(NC(=O)NC23CC4CC(CC(C4)C2)C3)C1` (stereo not given) gave an IC50 in data set [3] of 2 nM.
Take `CCCCC(CC)OC(=O)C1CCCC(NC(=O)NC23CC4CC(CC(C4)C2)C3)C1` (stereo not given): the solubility in data set [1] is 1 µg/mL (≈ 2.39 µM). Also, the remaining at 1 h in data set [2] was found to be 10%. Moreover, the concentration for half-maximal inhibition (IC50) in data set [3] was 3 nM.
In the same order, the values of `CCOCCOCC(OC(=O)C1CCCC(NC(=O)NC23CC4CC(CC(C4)C2)C3)C1)c1ccccc1` (stereo not given) are 41 µg/mL (≈ 80 µM), 32% and 9 nM.
For `CCCCCOC(=O)CCCNC(=O)NC12CC3CC(CC(C3)C1)C2` the same measures were 2 µg/mL (≈ 5.71 µM), below 1% and 10 nM.
Take `O=C(O)CCCNC(=O)NC12CC3CC(CC(C3)C1)C2`: in data set [2], the remaining at 1 h was determined as 97%. This compound also came in with a half-inhibitory concentration (IC50) in data set [3] of 684 nM.
